High-throughput results (PubChem BioAssay)
Granule exo inh = lytic granule exocytosis inhibition. TALL-104 LAMP-1 surface exposure, flow cytometry; cells stimulated with thapsigargin and PMA. inhibition, % at 10 µM. actives 0.66% (n = 360,000);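 active means inhibition above about 55%, limit read from the data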
MC4R ag barr = human MC4R agonism via beta-arrestin; U2OS MC4R beta-arrestin complementation, luminescence; percent of melanotan II response, DMSO zero; activation, % at 8.9 µM; actives 0.98% (n = 360,000); AID 540308;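 active means activation above a per-plate cutoff, the mean activation of sample wells on that plate plus 3 SD, cut at about 8% in these data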
Target sequence (P32245 whole entry, looked up): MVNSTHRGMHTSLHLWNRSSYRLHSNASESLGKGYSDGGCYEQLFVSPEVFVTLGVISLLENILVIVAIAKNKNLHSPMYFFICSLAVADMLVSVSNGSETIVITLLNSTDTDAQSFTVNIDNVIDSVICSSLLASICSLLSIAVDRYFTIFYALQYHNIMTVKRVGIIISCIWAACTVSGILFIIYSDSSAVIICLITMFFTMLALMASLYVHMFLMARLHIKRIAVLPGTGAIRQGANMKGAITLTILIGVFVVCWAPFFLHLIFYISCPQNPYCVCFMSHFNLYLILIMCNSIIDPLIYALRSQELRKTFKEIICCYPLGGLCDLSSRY
MC4R antag cAMP = antagonists of human melanocortin 4 receptor (MC4R); actives 0.48% (n = 360,000); P32245; MC4R-expressing cells, MTII-stimulated cAMP, LANCE TR-FRET; inhibition, % at 6.5 µM; AID 540295;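 active means inhibition above its plate's cutoff, the mean of tested wells on that plate plus 3 SD, cut at about 29% in these data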
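material = U2OS cells stably expressing human melanocortin 4 receptor (MC4R) | also added = Melanotan II challenge | dosing = single nominal compound dose of 6.5 µM | detection = TR-FRET with Eu-cAMP and labeled anti-cAMP, 671 nm | replication = singlicate | timing = compound 30 min, challenge 1 h, detection 1 h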
A1 inh = inhibitors of the anti-apoptotic protein A1, read as caspase activation. MEF A1-2A-BIM cells, Caspase-Glo 3/7 luminescence, 3 h; percent of clofoctol response, vehicle zero. caspase activation, % (concentration not given with the values). actives 0.066% (n = 330,000);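 active means over half of replicate activation scores above 10%, or exactly half above 10 with the replicate mean above 10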
sPLA2-III inh = Inhibits HGIII-sPLA2 liposome hydrolysis, primary screen. QFRET BODIPY PC-A2 liposome hydrolysis, fluorescence. inhibition, % at 12.2 µM. actives 0.56% (n = 370,000). AID 743126;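 active means inhibition above mean plus 3 SD of compounds lying within the high and low control bounds, cut at about 19% in these data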
NTR1 agonist = activates human neurotensin receptor 1 | NTR1-U2OS beta-arrestin-GFP spot imaging, agonist mode | P30989 | AID 493036 | actives 0.17% (n = 330,000) | activation, % at 20 µM;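 active means activation at or above 40% of the spot to cytoplasm intensity ratio, with at least 20 cells analyzed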
U2OS cAMP counter = counter-screen for MC4R antagonists: nonselective cAMP signaling inhibitors | shares compounds with MC4R antag cAMP | parental U2OS, forskolin cAMP, LANCE TR-FRET | inhibition, % at 6.5 µM | actives 26% (n = 1,600) | AID 602193;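 active means mean inhibition over triplicates above the low-control well mean plus 3 SD, set per campaign, cut at about 13% in these data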;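 further: signal is single emission at 671 nm which falls as cellular cAMP rises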
MC4R cAMP antag = human MC4R cAMP antagonism confirmation. AID 602195. MC4R-expressing cells, MTII-stimulated cAMP, TR-FRET. shares compounds with MC4R antag cAMP. inhibition, % at 6.5 µM. actives 27% (n = 1,600); in the data active means inhibition above about 29%
Numbers stand for hits; - = inactive; . = not tested or not shown; + = active, no number. Sampled rows, rich in hits. Any-hit rate of the full collection: about 2.5%.

SMILES | Granule exo inh | MC4R ag barr | MC4R antag cAMP | A1 inh | sPLA2-III inh | NTR1 agonist | U2OS cAMP counter | MC4R cAMP antag
CCOc1cc(N2CCOCC2)c(OCC)cc1NCC(=O)N1CCN(Cc2ccccc2)CC1 | - | - | 29.4 | - | - | - | - | -
COCCNC(=S)N/N=C/c1ccc2c(c1)OCCO2 | - | - | - | - | - | - | . | .
COC(=O)C[C@@H]1CC[C@@H]2[C@H](COc3ccc(NC(=O)c4cccc(OC)c4)cc3C(=O)N2C)O1 | . | . | . | . | - | . | . | .
CCCNC(=O)c1ccc(CN2CCc3ccccc3C2)cc1 | - | - | - | - | - | - | . | .
O=C(CN1C(=O)C2CC=CCC2C1=O)N1CCN(c2ccc([N+](=O)[O-])cc2)CC1 (stereo not given) | - | - | 31 | - | - | - | - | -
O=C(CNC(=O)c1ccc(Oc2ccccc2)cc1)OC1CCCCC1=O (stereo not given) | - | - | 34 | - | - | - | - | -
O=C(N[C@H](Cc1ccccc1)C(=O)NCc1ccc(OC(F)(F)F)cc1)[C@H]1O[C@@H](n2ccc(=O)[nH]c2=O)[C@H](O)[C@@H]1O | . | . | . | . | - | . | . | .
CCOC(=O)c1sc(N2N=C(C)/C(=C\c3ccc(OCC(=O)OC)cc3)C2=O)nc1C | - | - | 31 | - | - | - | - | -
COC(=O)CSc1nnc(-c2ccc(S(=O)(=O)NCc3cccs3)cc2)o1 | - | - | 43 | - | - | - | 17 | 44
N#Cc1ccsc1NC(=O)c1ccc(Cl)c([N+](=O)[O-])c1 | - | - | 36 | - | - | - | - | -
Cc1cc(C)c(NC(=O)c2cccc(NC(=O)c3ccco3)c2)c(C)c1 | - | - | 30 | - | - | - | - | -
COCCNC(=O)C(c1ccccc1F)N(C(=O)C(=O)NC1CCCC1)C1CCCCC1 (stereo not given) | - | - | 29 | - | - | - | - | -
COC(=O)CSc1nnc(-c2cccs2)o1 | . | . | . | . | - | . | . | .
O=C(CCc1ccccc1)N[C@H]1[C@H](OCc2ccccc2)CCC[C@@]12C(=O)N(Cc1ccccc1)c1ccccc12 | . | . | . | . | - | . | . | .
CC/C(C)=N\NC(=O)CNC(=O)c1ccc(Cl)cc1Cl | - | - | 31 | - | - | - | - | -
Cc1ccnc(NC(=O)c2cnc(Cl)c(Cl)c2)c1 | - | - | 32.3 | - | - | - | 17.7 | -
CSc1ccccc1-c1n[nH]c(=S)o1 | - | - | 90 | . | - | - | 50 | 94
O=C(Nc1cccc(Cl)c1)OC1CCC12CCC(c1ccccc1)CC2 (stereo not given) | . | . | . | . | - | . | . | .
COc1cc2c(c(OC)c1OC)CC(=O)N(C)CC2 | - | - | - | - | - | - | . | .
N#CCC[C@@H]1CC[C@]2(CCCN(Cc3ccc(Cl)cc3)C2)O1 | . | . | . | . | - | . | . | .
O=C(Nc1cccc(F)c1)O[C@@H]1CC[C@@]23CCCN2C(=O)CCC[C@H]3C1 | . | . | . | . | - | . | . | .
COc1ccc(CCCNC(=O)C2(C)Cc3c(-c4ccc(NC(C)=O)cc4)ccnc3O2)cc1 (stereo not given) | - | - | 34 | . | - | . | - | -
NC(=O)c1c(N)[nH]c(C(=O)c2ccccc2)c1-c1ccccn1 | . | . | . | . | - | . | . | .
O=C(Nc1ccc(F)cc1)c1cc(-c2ccccn2)nc2c(Cl)cccc12 | - | - | 30 | - | - | - | 35 | 42
COC(=O)C1=C(C)N(C)C(=NCc2ccc(OC)cc2)NC1c1ccc(Cl)cc1 (stereo not given) | . | . | . | . | - | . | . | .
SMILES | Granule exo inh | MC4R ag barr | MC4R antag cAMP | A1 inh | sPLA2-III inh | NTR1 agonist | U2OS cAMP counter | MC4R cAMP antag
Cc1c(Cl)cccc1N1C(=O)C(N2C(=O)c3cccc([N+](=O)[O-])c3C2=O)C1c1cccs1 (stereo not given) | - | - | 34.8 | - | . | - | - | -
CN(c1ccccc1)S(=O)(=O)c1ccc(NC(=O)c2nc(S(C)(=O)=O)ncc2Cl)cc1 | - | - | 57 | - | - | - | 26 | 36
N#C/C(=C/c1ccc(OCc2ccc(C(=O)O)cc2)c(Br)c1)c1cccc(F)c1 | - | - | 34 | - | - | - | - | -
O=C(NNC(=O)c1ccccc1C(=O)O)c1cc2ccccc2o1 | - | - | - | - | - | - | . | .
COc1ccc(NC(=O)COC(=O)C2CC(=O)N(c3ccc(C)cc3)C2)cc1 (stereo not given) | - | - | 42 | - | - | - | - | -
CC1=C(CO)C(=O)OC([C@@H](C)C2CC[C@H]3C4C[C@H]5O[C@]56[C@@H](O)C=CC(=O)[C@]6(C)C4CC[C@]23C)C1 (stereo not given in full) | - | - | 39 | - | - | . | - | 48
CCOC(=O)/C=C/C(=O)Nc1ccc(Oc2ccccc2)cc1 | - | - | 46 | - | - | - | 28 | 53
O=S1(=O)CC(N2CCCC2)CN1Cc1cn(Cc2ccc(C(F)(F)F)cc2)nn1 (stereo not given) | . | . | . | . | - | . | . | .
CCc1ccc(NC(=O)c2nc(S(=O)(=O)Cc3ccccc3)ncc2Cl)cc1 | - | - | 36 | 11 | - | - | - | -
CCOC(=O)N1CCN(C(=O)C[C@@H]2C(=O)N(CCc3ccc(Cl)cc3)/C3=C/CCCCC[C@@]32C(=O)OCC)CC1 | . | . | . | . | - | . | . | .
CN1C(=O)C(C)(C)c2cc(S(=O)(=O)N3CCN(c4cccc(Cl)c4)CC3)ccc21 | - | - | - | - | - | - | . | .
CCOn1c(=O)c(-c2cccc(Br)c2)[n+]([O-])c2ccccc21 | - | - | - | - | - | - | . | .
Cc1ccccc1-c1n[nH]c(=S)o1 | - | - | 42 | - | - | - | 25 | 47
CCOC(=O)Cn1c(=O)oc2cc(S(=O)(=O)N3CCc4ccccc43)ccc21 | - | - | 30 | - | - | - | - | -
CCc1c(-c2cccc(F)c2)ncn1CCc1ccccc1OC | . | . | . | . | - | . | . | .
O=C(Cc1cccc(C(F)(F)F)c1)Nc1ccccc1N1CCCC1 | - | - | - | - | - | - | . | .
O=C(O)COc1ccc2nsnc2c1Cl | - | - | 70 | - | - | - | 46 | 81
Cc1cccc(NC(=O)c2cccc(NC(=O)c3ccco3)c2)c1 | - | - | - | . | - | . | . | .
CC(=O)Nc1ccc(NC(=O)c2nc(S(=O)(=O)Cc3cccc(C)c3)ncc2Cl)cc1 | - | - | 43 | - | - | - | 14 | -
